Source: ChEMBL document CHEMBL1129651, “3-Phenyl-substituted imidazo[1,5-alpha]quinoxalin-4-ones and imidazo[1,5-alpha]quinoxaline ureas that have high affinity at the GABAA/benzodiazepine receptor complex” (J Med Chem, 1996)

How the values were obtained:
Rattus norvegicus = assay: Ability to antagonize metrazole-induced seizures (clonic and tonic) in rats after intraperitoneal injection; settings: ip
[1] = biological target: GABA-A receptor; anion channel; assay: Binding affinity against benzodiazepine receptor (BzR) in rat cortical membranes determined by competition experiments with radiolabeled [3H]flunitrazepam (Fnz); assay type: cell membranes
[2] = biological target: GABA-A receptor; anion channel (Rattus norvegicus) (UniProt O09028+P15431+P18506+P18508+P19969+P20236+P23574+P23576+P28471+P28473+P30191+P62813+P63079+P63138+Q91ZM7+Q9ES14)
Mus musculus [3] = species on record: Mus musculus; assay: Compound was tested for ethanol potentiation expressed as the loss of traction response (muscle relaxation); assay type: functional
In short: (§1)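 Male CF-1 mice given 50% aqueous ethanol orally (7.5 mL/kg) plus test compound sc in 0.25% aqueous methyl cellulose (10 mL/kg). Tested 30 min later. Traction: hindlimb placed on wire within 10 s when suspended by forepaws. Righting: rolls onto feet within 10 s when released on its back. Six mice per dose; ED50s determined.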

Mus musculus [4] = species on record: Mus musculus; assay: Acute electroshock physical dependence activity (drug MA50/V122 MA50); assay type: functional
In short: (§2)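 Male CF-1 mice, 10/group, dosed sc twice daily for 3 days (0800, then 2 times that dose at 1600). Flumazenil 2.5 mg/kg iv in 5% aqueous N,N-dimethylacetamide given 24 h after the last dose. 5 min later electroshock seizure threshold estimated by up-down method (0.05 log steps; transpinnal 0.6 ms pulses, 100 Hz, 0.2 s). Comparison is against a saline-treated, flumazenil-injected control group.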

Mus musculus [5] = species on record: Mus musculus; assay: Compound was tested for ethanol potentiation expressed as loss of righting reflex (anesthesia); assay type: functional
In short: as §1

[6] = biological target: GABA A receptor alpha-3/beta-2/gamma-2 (Rattus norvegicus) (UniProt P18508+P20236+P63138); assay: In vitro efficacy as change in chloride current against GABA-A alpha-3-beta-2-gamma-2 subunit expression; assay type: functional
Mus musculus [7] = species on record: Mus musculus; assay: Antagonism of benzodiazepine traction in mice; assay type: functional
In short: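 Male CF-1 mice given triazolam 1 mg/kg ip together with test compound ip, starting at 100 mg/kg, in 0.25% aqueous methyl cellulose. Dose-response run on 0.5 log scale. Loss of traction scored 15 min later. Absence of the expected loss marks antagonism. ED50 taken from lower doses.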

Mus musculus [8] = species on record: Mus musculus; assay: Compound was tested for Acute electroshock physical dependence activity (drug MA50/V122 MA50); No significant activity; assay type: functional
In short: as §2

SMILES	ED50 (Rattus norvegicus)	Ki [1]	TBPS shift [2]	ED50 (Mus musculus [3])	Activity (Mus musculus [4])	ED50 (Mus musculus [5])	Cl - current change [6]	ED50 (Mus musculus [7])	Activity (Mus musculus [8])
COc1ccc(-c2ncn3c2c(=O)n(C(C)C)c2cc(F)ccc23)cc1	> 50 mg/kg	81.5 nM	0.97						
CN1C(=O)CN=C(c2ccccc2)c2cc(Cl)ccc21 [DIAZEPAM]	0.5 mg/kg			0.54 mg/kg	18.2	0.86 mg/kg			
Cc1cccc2c1n(C(C)C)c(=O)c1c(-c3ccc(F)cc3)ncn12	2.6 mg/kg	126 nM	1.83				1.7		
CC(C)n1c(=O)c2c(-c3ccccc3)ncn2c2ccc(F)cc21	> 50 mg/kg	39.6 nM	0.77						
CC1CN(C(=O)N2Cc3c(-c4ccc(F)cc4)ncn3-c3cccc(Cl)c32)CC(C)N1C (stereo not drawn)	1.8 mg/kg	47.4 nM	0.62		0.8			> 30 mg/kg	
COc1ccc(-c2ncn3c2c(=O)n(C(C)C)c2ccccc23)cc1	12.5 mg/kg	31.7 nM	0.75	> 30 mg/kg		> 30 mg/kg			
CC1CN(C(=O)N2Cc3c(-c4ccc(F)cc4)ncn3-c3ccccc32)CC(C)N1C (stereo not drawn)	13 mg/kg	13.2 nM	0.31		0.8			> 30 mg/kg	
Cc1ccc(-c2ncn3c2C(C)(C)N(C(=O)N2CCCC2)c2ccccc2-3)cc1	17.7 mg/kg	35 nM	1.05						
CC(C)n1c(=O)c2c(-c3ccc(F)cc3)ncn2c2ccc(F)cc21	> 50 mg/kg	59.4 nM	0.8						
CC1CN(C(=O)N2Cc3c(-c4ccc(F)cc4)ncn3-c3ccccc32)CC(C)N1 (stereo not drawn)	1.1 mg/kg	5.85 nM	0.75	4 mg/kg	0.7	> 30 mg/kg		> 30 mg/kg	
CC1(C)c2c(-c3ccc(F)cc3)ncn2-c2ccccc2N1C(=O)N1CCCC1	> 50 mg/kg	12.6 nM	0.6						
O=C(c1cccc(F)c1)N1Cc2c(-c3ccc(F)cc3)ncn2-c2ccccc21	1.3 mg/kg	5.91 nM	1.06		0.87				
CC(C)n1c(=O)c2c(-c3ccc(C(F)(F)F)cc3)ncn2c2ccccc21		> 10000 nM	0.36				0.36		
CC(C)n1c(=O)c2c(-c3ccc(F)cc3)ncn2c2cccc(Cl)c21	0.9 mg/kg	14.6 nM	2.04				3.4		
COc1cccc(-c2ncn3c2c(=O)n(C(C)C)c2ccccc23)c1	> 50 mg/kg	207 nM	0.24				0.12		
COc1ccc(-c2ncn3c2CN(C(=O)N2CC(C)NC(C)C2)c2ccccc2-3)cc1 (stereo not drawn)	0.8 mg/kg	1.39 nM	0.31		0.47			> 30 mg/kg	
CC1CN(C(=O)N2Cc3c(-c4ccc(F)cc4)ncn3-c3ccc(F)cc32)CC(C)N1C (stereo not drawn)	1.3 mg/kg		0.64		0.59				
CN(C)C(=O)N1c2ccccc2-n2cnc(-c3ccccc3)c2C1(C)C		478 nM	0.45						
CC(C)OC(=O)N1Cc2c(-c3ccc(F)cc3)ncn2-c2ccccc21	6.3 mg/kg	50.8 nM	0.93	> 30 mg/kg	0.83	> 30 mg/kg		> 30 mg/kg	
Cc1ccc(-c2ncn3c2c(=O)n(C(C)C)c2ccccc23)cc1	> 50 mg/kg	174 nM	1.09						
O=C(N1CCOCC1)N1Cc2c(-c3ccc(F)cc3)ncn2-c2cccc(Cl)c21	3.7 mg/kg	2.97 nM	0.44		0.86				
CN(C)C(=O)N1c2ccccc2-n2cnc(-c3ccc(F)cc3)c2C1(C)C	> 50 mg/kg	163 nM	0.49						
NC(=O)N1Cc2c(-c3ccc(F)cc3)ncn2-c2ccccc21	> 50 mg/kg	216 nM	0.29						
O=C(c1ccc(F)cc1)N1Cc2c(-c3ccc(F)cc3)ncn2-c2ccccc21	29.7 mg/kg	20.5 nM	0.82						
CN(C)C(=O)N1Cc2c(-c3ccc(F)cc3)ncn2-c2ccccc21	4.4 mg/kg	2.96 nM	0.53	11 mg/kg	0.87	> 30 mg/kg		4.9 mg/kg	
COc1ccc(-c2ncn3c2c(=O)n(C(C)C)c2c(Cl)cccc23)cc1	1.3 mg/kg	27.9 nM	1.04	> 30 mg/kg		> 30 mg/kg	1	> 30 mg/kg	0.91
